An excerpt weighted towards active compounds, which were near 11% of everything screened.
Diaph inh CS – counter-screen for diaphorase-based assays: diaphorase inhibitors and chemical oxidizers; diaphorase resazurin-to-resorufin fluorescence, NADH, 16 min; bacterial (C. kluyveri) enzyme, not human; inhibition, % at 20 µM; 0.69% of 190,000 active;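 active = primary screen inhibition at 20 µM above a set limit, cut at about 50% in these data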
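System: Bacterial diaphorase enzyme (C. kluyveri) | Incubation: 16-min room-temperature incubation before reading | Benchmarks: No-NADH positive control and DMSO neutral control | Measured by: Resorufin fluorescence 544/590 nm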
WT yeast gro inh – growth inhibition of WT yeast, mitochondrial fusion screen | inhibition, % at 10 µM | 2.1% of 190,000 active | mitochondrial fusion phenotypic screen, WT strain | AID 1362; in the data active = inhibition above about 58%; tested in S. cerevisiae
G6PDH CS – L. mesenteroides G6PDH inhibition counter-screen. Purified L. mesenteroides G6PDH, diaphorase/resazurin coupled fluorescence, 45 min. inhibition, % at 5 µM. 0.12% of 200,000 active. AID 1020
Diaph act CS – diaphorase activation or chemical reduction counter-screen | AID 1229 | activation factor at 20 µM | Diaphorase/resazurin coupled assay, resorufin fluorescence, 16 min; stronger effect = higher value; 1 = vehicle wells, 0 = NADH-free wells | 0.005% of 190,000 active;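 active = diaphorase activity raised at least twofold by the compound at 20 µM; inactive = activation factor below 2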
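Test system: Clostridium kluyveri diaphorase, purified enzyme; input: enzyme 0.07 U/mL final; buffer or medium: 50 mM HEPES pH 7.4 with 4.542 mM MgCl2, 0.005% Tween 20; also added: 0.114 mM NADH and 0.1 mM resazurin, final amounts; schedule: 16 min enzyme reaction, ambient temperature; technique: fluorescence of resorufin, 544 nm excitation, 590 nm emission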
Lmaj promast – inhibitors of Leishmania major promastigote growth; Leishmania major promastigotes, resazurin fluorescence viability; inhibition, % at 10 µM; 9% of 200,000 active;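 also: promastigotes grown with compound for 44 hours at 28 °C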
A number is an active result. Rule as the data show it, unless noted: active = inhibition above about 50%; inactive = the rest.

Results for CCOc1ccccc1-n1c(=O)c2ccccc2c2ccccc2c1=O ?
Diaph inh CS: inactive; WT yeast gro inh: inactive; G6PDH CS: inactive; Diaph act CS: inactive; Lmaj promast: 76.8

What do the screens show for `CCn1nnnc1-c1ccc(OC)c(S(=O)(=O)Nc2ccc(C)c(C)c2)c1`?
Diaph inh CS: inactive; WT yeast gro inh: inactive; G6PDH CS: inactive; Diaph act CS: inactive; Lmaj promast: 99

Results for CCOc1ccc(N(C(=O)c2ccccc2Cl)C2=NC(C)(C)CS2)cc1 ?
Diaph inh CS: inactive; WT yeast gro inh: inactive; G6PDH CS: inactive; Diaph act CS: inactive; Lmaj promast: 61.5

Results for COCCn1c(SCc2ccc(OC)c(F)c2)nc2ccccc2c1=O ?
Diaph inh CS: inactive; WT yeast gro inh: inactive; G6PDH CS: inactive; Diaph act CS: inactive; Lmaj promast: 100

Results for O=[N+]([O-])c1cc2c(c(CSc3nnnn3-c3ccc(O)cc3)c1)OCOC2 ?
Diaph inh CS: inactive; WT yeast gro inh: inactive; G6PDH CS: inactive; Diaph act CS: inactive; Lmaj promast: inactive

How did Cc1ccc(N/N=C(\C#N)C(N)=S)cc1C do in these assays?
Diaph inh CS: inactive; WT yeast gro inh: inactive; G6PDH CS: inactive; Diaph act CS: inactive; Lmaj promast: 50.4

What do the screens show for `C=CCNc1oc(-c2cccs2)nc1S(=O)(=O)c1ccccc1`?
Diaph inh CS: inactive; WT yeast gro inh: inactive; G6PDH CS: inactive; Diaph act CS: inactive; Lmaj promast: 95.9

How did COc1ccc(C(=O)COC(=O)[C@H](C)Nc2ccc(C(F)(F)F)cc2[N+](=O)[O-])c(OC)c1 do in these assays?
Diaph inh CS: inactive; WT yeast gro inh: inactive; G6PDH CS: inactive; Diaph act CS: inactive; Lmaj promast: inactive

What do the screens show for `OCC1(Cc2ccc(Cl)cc2)CCN(Cc2ccccc2F)CC1`?
Diaph inh CS: inactive; WT yeast gro inh: inactive; G6PDH CS: inactive; Diaph act CS: inactive; Lmaj promast: 57

What do the screens show for `CCOC(=O)c1ccc(NC(=O)CN2C(=O)CSC(C)C2=O)cc1` (configuration not stated)?
Diaph inh CS: inactive; WT yeast gro inh: inactive; G6PDH CS: inactive; Diaph act CS: inactive; Lmaj promast: inactive

Results for COc1ccccc1N1CCN(C(CNC(=O)c2ccco2)c2cccnc2)CC1 (configuration not stated) ?
Diaph inh CS: inactive; WT yeast gro inh: inactive; G6PDH CS: inactive; Diaph act CS: inactive; Lmaj promast: 80.8

How did Cc1nc2c(c(=O)n1CCC1=CCCCC1)c1nc3ccccc3nc1n2/N=C/c1ccco1 do in these assays?
Diaph inh CS: 70.2; G6PDH CS: inactive; Diaph act CS: inactive; Lmaj promast: inactive

What do the screens show for `O=C(Cn1cc(C(=O)c2ccco2)c2ccccc21)NC1CC1`?
Diaph inh CS: inactive; WT yeast gro inh: inactive; G6PDH CS: inactive; Diaph act CS: inactive; Lmaj promast: inactive

How did O=S(=O)(NC1CCCCC1NS(=O)(=O)c1ccc(F)cc1)c1ccc(F)cc1 (configuration not stated) do in these assays?
Diaph inh CS: inactive; WT yeast gro inh: inactive; G6PDH CS: inactive; Diaph act CS: inactive; Lmaj promast: inactive

How did CCN(CC)C(=O)/C(=C\c1ccc(Br)cc1)NC(=O)c1ccccc1OC do in these assays?
Diaph inh CS: inactive; WT yeast gro inh: inactive; G6PDH CS: inactive; Diaph act CS: inactive; Lmaj promast: inactive

What do the screens show for `O=C(CSc1nccc(=O)[nH]1)N1CCN(c2ccccc2)CC1`?
Diaph inh CS: inactive; WT yeast gro inh: inactive; G6PDH CS: inactive; Diaph act CS: inactive; Lmaj promast: inactive

How did COc1ccc(N2C(=O)c3ccccc3NC2c2ccc(OC)c(CSc3ccccn3)c2)cc1 (configuration not stated) do in these assays?
Diaph inh CS: inactive; WT yeast gro inh: inactive; G6PDH CS: inactive; Diaph act CS: inactive; Lmaj promast: inactive

What do the screens show for `Cc1nc(-c2ccccc2)sc1-c1nc(-c2cccnc2)ncc1S(=O)(=O)c1ccccc1`?
Diaph inh CS: inactive; WT yeast gro inh: inactive; G6PDH CS: inactive; Diaph act CS: inactive; Lmaj promast: inactive

How did COc1ccc(-c2[nH]ncc2CN2CCC(C(=O)N3CCOCC3)CC2)c(F)c1 do in these assays?
Diaph inh CS: inactive; WT yeast gro inh: inactive; G6PDH CS: inactive; Diaph act CS: inactive; Lmaj promast: inactive

What do the screens show for `COC(=O)C1=C(N)Oc2cc(C)n(CC3CCCO3)c(=O)c2C1c1ccc(Cl)cc1` (configuration not stated)?
Diaph inh CS: inactive; WT yeast gro inh: inactive; G6PDH CS: inactive; Diaph act CS: inactive; Lmaj promast: inactive

What do the screens show for `CS(=O)(=O)N(CC(=O)Nc1ccc(S(=O)(=O)N2CCCC2)cc1)c1ccccc1F`?
Diaph inh CS: inactive; WT yeast gro inh: inactive; G6PDH CS: inactive; Diaph act CS: inactive; Lmaj promast: inactive

Results for N=c1n(CC(=O)c2ccc([N+](=O)[O-])cc2)c2ccccc2n1Cc1ccccc1 ?
Diaph inh CS: inactive; WT yeast gro inh: inactive; G6PDH CS: inactive; Diaph act CS: inactive; Lmaj promast: 99

Screens as filed in PubChem BioAssay.
